The entries come from a sample that favours hits as a whole.
ABCB6 inh MLPCN: ABCB6 transporter inhibitors, primary screen, K562-ABCB6 cells, flow cytometry, MLPCN library; ATP-binding cassette sub-family B member 6 (Homo sapiens), Q9NP58; K562-ABCB6 porphyrin accumulation, 1 h; active compounds read low; fluorescence ratio to DMSO, % at 10 µM; actives 0.19% (n = 360,000); AID 602162, 2011;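 active = fluorescence ratio to DMSO below 75%, the collection mean minus 3 SD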;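 also: signal is porphyrin accumulated inside mitochondria; 100% equals median channel fluorescence of DMSO control wells; lower ratio means ABCB6 inhibition with less porphyrin fluorescence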
ABCG2 block: ABCG2 efflux pump inhibitors, primary screen, multiplex with ABCB1, IgMXP3 cells, flow cytometry; Broad substrate specificity ATP-binding cassette transporter ABCG2 (Homo sapiens), Q9UNQ0; actives 0.1% (n = 190,000); JC-1 efflux; inhibition, % at 6.6 µM;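 active = inhibition above 80%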;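 also: 0% = DMSO and 100% = nicardipine control wells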
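Assay system – ABCG2 IgMXP3 and barcoded ABCB1 CCRF-Adr cell mix · Input – 3 million cells/mL in well · Reagent – JC-1 fluorescent substrate · Compound – single test compound dose, 6.6 µM final · Timing – 10 min exposure at 25 °C with rotation, no wash · Detection – flow cytometry of retained JC-1 fluorescence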
Diaph act CS: compounds boosting diaphorase resazurin reduction – biochemical, uHTS, resorufin fluorescence, counter-screen for diaphorase-coupled primary assays, primary screen | Diaphorase/resazurin coupled assay, 16 min; active compounds read high; 1 = vehicle wells, 0 = NADH-free wells | activation factor at 20 µM | actives 0.005% (n = 190,000);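 active = diaphorase activity raised at least twofold by the compound at 20 µM; inactive = activation factor below 2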
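Material: Purified diaphorase enzyme from Clostridium kluyveri | Buffer or medium: 50 mM HEPES pH 7.4 with 4.542 mM MgCl2, 0.005% Tween 20 | Times: 16 min enzyme reaction, ambient temperature | Signal: Red resorufin fluorescence at 544/590 nm excitation/emission | Measure: Increased resorufin signal from activators or reducing compounds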
FLuc inh counter: firefly luciferase enzyme inhibitors, primary screen, artefact control for luciferase-based inhibitor screens, biochemical, luminescence, ATPLite | actives 1.5% (n = 200,000) | 10 min | inhibition, % at 10 µM;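 active = inhibition above about 50% when tested at 10 µM, limit read from the data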
Target sequence (P08659 whole entry, looked up): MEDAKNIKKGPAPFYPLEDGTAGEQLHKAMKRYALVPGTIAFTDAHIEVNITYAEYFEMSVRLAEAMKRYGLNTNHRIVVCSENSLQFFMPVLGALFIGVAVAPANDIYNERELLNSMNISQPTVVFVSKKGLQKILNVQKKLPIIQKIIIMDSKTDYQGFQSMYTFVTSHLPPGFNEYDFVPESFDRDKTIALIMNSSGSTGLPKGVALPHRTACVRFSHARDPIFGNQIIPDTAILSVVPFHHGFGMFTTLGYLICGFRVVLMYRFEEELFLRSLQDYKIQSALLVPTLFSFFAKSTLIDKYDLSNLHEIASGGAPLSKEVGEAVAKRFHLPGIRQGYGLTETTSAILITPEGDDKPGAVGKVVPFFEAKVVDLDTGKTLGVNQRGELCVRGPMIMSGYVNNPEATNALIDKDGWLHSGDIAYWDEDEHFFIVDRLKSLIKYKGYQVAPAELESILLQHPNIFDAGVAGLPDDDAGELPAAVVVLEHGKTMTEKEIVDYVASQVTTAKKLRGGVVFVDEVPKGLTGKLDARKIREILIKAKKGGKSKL
ABCB1 inh: ABCB1 efflux pump inhibitors, primary screen, cell-based, multiplex, flow cytometry, ABCG2 counter-screen; ATP-dependent translocase ABCB1 (Homo sapiens), P08183; CCRF-Adr cells, JC-1 efflux; inhibition, % at 6.6 µM; actives 0.067% (n = 190,000); in the data active = inhibition above about 40%;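 also: 0% = vehicle and 100% = reference inhibitor; higher value means more JC-1 retained so stronger ABCB1 efflux block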
FLuc stim CS: FLuc activators, initial screening, artefact control for FLuc-dependent activation tests, biochemical, ATPlite luminescence; Luciferin 4-monooxygenase (Photinus pyralis), P08659; 200,000 tested, under 10 active; ATPlite luciferase biochemical, 10 min; 0 = ATP-free wells, 1 = DMSO control; activation factor at 10 µM; AID 1027, 2008;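 active = luciferase activation factor, scaled between plate controls, of at least 2 with compound at 10 µM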
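System: Luciferase/luciferin detection reagent, cell-free biochemical luciferase assay | Medium: PBS buffer for ATP | Dosing: Test compounds dosed from 2 mM stocks in 100% DMSO | Timing: 10 min at ambient temperature | Signal: Luminescence measurement of luciferase light output | Evaluation: Luciferase activation, seen as luminescence increase over controls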
Active calls of the source: *; · = no result shown.

SMILES	ABCB6 inh MLPCN	ABCG2 block	Diaph act CS	FLuc inh counter	ABCB1 inh	FLuc stim CS
O=C(N/N=C\c1ccncc1)c1ccccc1O	91	10	1	69*	1	0.3
COc1ccc(CN2CC(C(N)=O)Oc3ccccc32)cc1F (centres undefined)	104	·	·	·	·	·
CC1(C(=O)NS(=O)(=O)c2ccccc2)CCN1C(=O)Cc1ccccc1 (centres undefined)	98	·	·	·	·	·
CCCCCN=Cc1c(C)[nH]n(-c2nc3ccccc3s2)c1=O	100	10	0.7	52*	2	0.5
N#CC1(c2ccc(NC(=O)c3ccccc3)cc2)CCCC1	90	5	0.8	61*	1	0.4
COc1cc(OC)cc(C(=O)N2CCN(C(=O)c3cccnc3)CC2)c1	93	·	·	·	·	·
Cc1nc2cc(Nc3nnc(-c4ccccc4)c4ccccc34)ccc2n1C	100	1	0.9	92*	0	0.1
Cc1ccc(NC(=O)c2ccccc2)s1	95	3	0.8	76*	0	0.2
COc1ccc(C(=O)Nc2cc(C(C)=O)c(C)oc2=O)cc1	99	3	0.9	17	0	0.8
CC1CCN(c2ccc3nnc(CCC(=O)N4CCN(c5ccccc5F)CC4)n3n2)CC1	96	·	·	·	·	·
CN=c1scc(-c2ccco2)n1/N=C/c1ccc(O)c(O)c1	99	0	0.5	88*	0	0.1
N#Cc1nc(COc2ccccc2)oc1N1CCCCCC1	103	5	0.7	-6	1	1.1
Cc1ccc(C=Nc2ccccc2C(N)=O)o1	100	1	1.1	54*	0	0.5
CC(C)(C)c1ccc(-c2conc2N)cc1	94	1	1	61*	0	0.4
CN(c1ccccc1)c1ccc(/C=N/N2CCOCC2)cc1	100	15	1	70*	1	0.3
C/C(=N/NC(=O)c1ccc(Br)o1)c1cccs1	102	·	·	·	·	·
C=CCNc1nc(-c2cc3ccccc3o2)cs1	97	0	0.8	76*	0	0.2
O=C(/C=C/c1nc2ccccc2s1)N1CCCCCC1	105	21	1	62*	1	0.4
O=C(Nc1cnc2ccccn2c1=O)c1ccc(Cl)cc1Cl	99	0	1	75*	0	0.3
COc1ccc(-n2nc3ccc(N)cc3n2)cc1	102	·	·	·	·	·
CCOc1ccc(NC(=O)c2nn(C)cc2Br)cc1	95	8	0.9	70*	1	0.3
CCOC(=O)N1CCN(C(=O)c2ccc3c(c2)N=C(C)c2cc(Cl)ccc2S3)CC1	100	·	·	·	·	·
CCN(CC)S(=O)(=O)c1ccc(-c2cn3ccccc3n2)cc1	95	·	·	·	·	·
CCCn1c(SCC(=O)NCc2ccc3c(c2)OCO3)n[nH]c1=O	105	·	·	·	·	·
N#C/C(=N\Nc1ccccc1[N+](=O)[O-])C(=N)N1CCCCC1	94	3	0.9	82*	0	0.2
COc1ccc(OCC(=O)N/N=C/c2ccncc2)cc1	96	3	1	12	0	0.9
CC1=C(C)CC(C(=O)NCc2c(F)cccc2Cl)C(C(=O)O)C1 (centres undefined)	97	·	·	·	·	·
CC(C)c1ccc(Nc2nnc(SCC(=O)Nc3ncc(S(=O)(=O)c4ccc([N+](=O)[O-])cc4)s3)s2)cc1	91	-3	1.1	73*	-1	0.3
Cc1cc(C)cc(OCC(=O)OCC(=O)N(CC(C)C)c2c(N)n(Cc3ccccc3)c(=O)[nH]c2=O)c1	92	·	·	·	·	·
Cc1ccc(C=Nc2ccc(N(C)C)cc2)o1	92	-1	0.6	76*	-1	0.2

Assay outcomes (PubChem)
